From publication PMC7415516 (Clinical genitourinary cancer, 2020)
Where two headings read alike, the source gives them in different places.

Experiments:
patients with CRPC [1] = details: cited from earlier work; for PSA response rate: treatment naïve patients, daily cumulative doses of 600 mg or greater
[2] = system: enzalutamide-resistant cell lines (e.g. C4–2, C4–2B, MR49C, MR49F); details: established enzalutamide-resistant cell lines; cited from earlier work
[3] = system: CRPC cell lines MR49F, MDA-PCA-133, LNCaP; details: MDA-PCA-133, LNCaP (AR F876L, H874Y, T877A); cited from earlier work
CYP17 lyase = details: cited from earlier work
[4] = system: patients with mCRPC previously treated with enzalutamide; assay: Toxicity evaluation, adverse events graded by CTCAE version 4.0; assay type: in vivo, human
In short: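 Adverse events in enrolled mCRPC patients were graded per NCI CTCAE v4.0 during oral dosing: twice-daily titration to 450 mg, later 750 mg or 600 mg once daily. A related Grade 3 event held treatment until recovery to Grade 1 or baseline. Investigator-discretion reductions were allowed for low-grade events. Drug was stopped for Grade 4 events, a delay over 6 weeks, or more than 2 reductions.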

[5] = system: patients with mCRPC previously treated with enzalutamide; assay: Phase 2 open label study: PSA response, time to progression, overall survival; assay type: in vivo, human
In short: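 Open-label trial in men aged 18 or older with progressive mCRPC after more than three 28-day enzalutamide cycles, split into pre- and post-docetaxel cohorts. Oral dosing without routine steroids: 150 mg twice daily titrated to 450 mg twice daily, later amended to 750 mg, then 600 mg, once daily. PSA response was a ≥50% drop from baseline at 12 weeks (PCWG2). Radiographic progression by modified RECIST 1.1. Kaplan-Meier time to progression and overall survival.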

[6] = Pharmacokinetic analysis, plasma concentrations by LC-MS/MS, noncompartmental; assay type: in vivo, human; details: for half-life / Cmax / Tmax / Vd/F: male, human, plasma; for Vd/F: Vz/F
patients with CRPC [7] = details: phase 1 study, once daily dosing; cited from earlier work
patients with mCRPC = details: sequence of ENZ followed by AA, cited from earlier work
[8] = N = 17, attribution at least possible
[9] = 600 mg oral, C1D1 (n=4), first dose
[10] = 600 mg oral, C2D1 (n=4), steady-state
[11] = 750 mg oral, C1D1 (n=3), first dose
[12] = 750 mg oral, C2D2 (n=l), steady-state
[13] = po, 600 mg, 600 mg oral, C1D1 (n=4), first dose
[14] = po, 600 mg, 600 mg oral, C2D1 (n=4), steady-state
[15] = po, 750 mg, 750 mg oral, C1D1 (n=3), first dose
[16] = po, 750 mg, 750 mg oral, C2D2 (n=l), steady-state

SMILES: CC(C)[C@](O)(c1ccc2cc(OC(F)F)c(OC(F)F)cc2c1)c1c[nH]nn1 [Seviteronel]
- PSA declines of 50% or greater (patients with CRPC [1]; 450 mg twice daily, patients who had previously received ENZ): 2 of 7
- response rate (patients with CRPC [1]; pre-treated patients, Phase I study once daily dosing): 0%
- PSA response rate (patients with CRPC [1]; once daily dosing (N=9)): 33%
- PSA response rate (patients with CRPC [1]; twice daily dosing (N=26)): 11%
- potency compared with AA [2]: more potent than AA
- efficacy in in vivo models [3]: effective
- selectivity towards the CYP17 lyase over hydroxylase (CYP17 lyase): approximately 10 fold
- Blurred Vision, All Grades (Gr 1–3) [4, 8]: 4 (24) No. Patients (%)
- Blurred Vision, Grade 1 [4, 8]: 3 (18) No. Patients (%)
- Blurred Vision, Grade 2 [4, 8]: 1 (6) No. Patients (%)
- Blurred Vision, Grade 3 [4, 8]: 0 (0) No. Patients (%)
- Concentration Impairment, All Grades (Gr 1–3) [4, 8]: 14 (82) No. Patients (%)
- Concentration Impairment, Grade 1 [4, 8]: 9 (53) No. Patients (%)
- Concentration Impairment, Grade 2 [4, 8]: 4 (24) No. Patients (%)
- Concentration Impairment, Grade 3 [4, 8]: 1 (6) No. Patients (%)
- Dizziness, All Grades (Gr 1–3) [4, 8]: 6 (35) No. Patients (%)
- Dizziness, Grade 1 [4, 8]: 3 (18) No. Patients (%)
- Dizziness, Grade 2 [4, 8]: 1 (6) No. Patients (%)
- Dizziness, Grade 3 [4, 8]: 2 (12) No. Patients (%)
- Edema (limbs), All Grades (Gr 1–3) [4, 8]: 3 (18) No. Patients (%)
- Edema (limbs), Grade 1 [4, 8]: 2 (12) No. Patients (%)
- Edema (limbs), Grade 2 [4, 8]: 1 (6) No. Patients (%)
- Edema (limbs), Grade 3 [4, 8]: 0 (0) No. Patients (%)
- Fall, All Grades (Gr 1–3) [4, 8]: 3 (18) No. Patients (%)
- Fall, Grade 1 [4, 8]: 1 (6) No. Patients (%)
- Fall, Grade 2 [4, 8]: 1 (6) No. Patients (%)
- Fall, Grade 3 [4, 8]: 1 (6) No. Patients (%)
- Fatigue, All Grades (Gr 1–3) [4, 8]: 11 (65) No. Patients (%)
- Fatigue, Grade 1 [4, 8]: 3 (18) No. Patients (%)
- Fatigue, Grade 2 [4, 8]: 8 (47) No. Patients (%)
- Fatigue, Grade 3 [4, 8]: 0 (0) No. Patients (%)
- Gait Disturbance, All Grades (Gr 1–3) [4, 8]: 3 (18) No. Patients (%)
- Gait Disturbance, Grade 1 [4, 8]: 3 (18) No. Patients (%)
- Gait Disturbance, Grade 2 [4, 8]: 0 (0) No. Patients (%)
- Gait Disturbance, Grade 3 [4, 8]: 0 (0) No. Patients (%)
- Hypotension, All Grades (Gr 1–3) [4, 8]: 4 (24) No. Patients (%)
- Hypotension, Grade 1 [4, 8]: 1 (6) No. Patients (%)
- Hypotension, Grade 2 [4, 8]: 2 (12) No. Patients (%)
- Hypotension, Grade 3 [4, 8]: 1 (6) No. Patients (%)
- Malaise, All Grades (Gr 1–3) [4, 8]: 3 (18) No. Patients (%)
- Malaise, Grade 1 [4, 8]: 0 (0) No. Patients (%)
- Malaise, Grade 2 [4, 8]: 3 (18) No. Patients (%)
- Malaise, Grade 3 [4, 8]: 0 (0) No. Patients (%)
- Nausea, All Grades (Gr 1–3) [4, 8]: 9 (53) No. Patients (%)
- Nausea, Grade 1 [4, 8]: 7 (41) No. Patients (%)
- Nausea, Grade 2 [4, 8]: 0 (0) No. Patients (%)
- Nausea, Grade 3 [4, 8]: 2 (12) No. Patients (%)
- Presyncope, All Grades (Gr 1–3) [4, 8]: 3 (18) No. Patients (%)
- Presyncope, Grade 1 [4, 8]: 0 (0) No. Patients (%)
- Presyncope, Grade 2 [4, 8]: 3 (18) No. Patients (%)
- Presyncope, Grade 3 [4, 8]: 0 (0) No. Patients (%)
- Tremor, All Grades (Gr 1–3) [4, 8]: 10 (59) No. Patients (%)
- Tremor, Grade 1 [4, 8]: 9 (53) No. Patients (%)
- Tremor, Grade 2 [4, 8]: 1 (6) No. Patients (%)
- Tremor, Grade 3 [4, 8]: 0 (0) No. Patients (%)
- Vomiting, All Grades (Gr 1–3) [4, 8]: 3 (18) No. Patients (%)
- Vomiting, Grade 1 [4, 8]: 3 (18) No. Patients (%)
- Vomiting, Grade 2 [4, 8]: 0 (0) No. Patients (%)
- Vomiting, Grade 3 [4, 8]: 0 (0) No. Patients (%)
- Grade 4 adverse events related to study treatment ([4]; in vivo): No Grade 4 adverse events related to the study treatment were reported
- number of Grade 3 adverse events ([4]; in vivo): nine
- Concentration impairment Grade 2 or higher ([4]; of 17 patients): 5 patients
- patients with CNS toxicities that contributed to treatment discontinuation ([4]; of 17 patients): nine
- diarrhea ([4]; patients receiving 750 mg once daily): not reported
- tolerability ([4]; twice daily 450 mg or once daily 600/750 mg, without oral steroids): not generally well tolerated
- rate of significant PSA response (≥ 50% decrease in baseline serum PSA) ([5]; all 17 patients, after 12 weeks of seviteronel, PCWG2 criteria): 6%
- patients having documented PSA progression per PCWG2 ([5]; of 17 patients): 8 patients
- minimal decline in PSA ([5]; one patient, pre-chemotherapy cohort, 750 mg once daily reduced to 450 mg once daily, after 11 weeks): 15%
- AUC/D (dose-normalized) [6, 9]: 55.1 ± 7.21 mg·h/L/mg
- Cmax/D (dose-normalized) [6, 9]: 6.77 ± 3.20 mg/L/mg
- CL/F ([6]; 600 mg oral, C1D1 (n=4), first dose, Dose/AUCinf): 18.4 ± 2.50 L/h
- AUC/D (dose-normalized) [6, 10]: 92.3 ± 9.94 mg·h/L/mg
- Cmax/D (dose-normalized) [6, 10]: 7.76 ± 1.93 mg/L/mg
- CL/F ([6]; 600 mg oral, C2D1 (n=4), steady-state, Dose/AUCtau): 10.9 ± 1.32 L/h
- AUC/D (dose-normalized) [6, 11]: 58.9 ± 2.87 mg·h/L/mg
- Cmax/D (dose-normalized) [6, 11]: 6.82 ± 2.54 mg/L/mg
- CL/F ([6]; 750 mg oral, C1D1 (n=3), first dose, Dose/AUCinf): 17.0 ± 0.84 L/h
- AUC/D (dose-normalized) [6, 12]: 84.6 mg·h/L/mg
- Cmax/D (dose-normalized) [6, 12]: 7.53 mg/L/mg
- CL/F ([6]; 750 mg oral, C2D2 (n=l), steady-state, Dose/AUCtau): 11.8 L/h
- increase of dose-normalized steady-state AUCτ over first dose AUCINF ([6]; 6 patients, p=0.001): 61%
- dose-normalized CMAX, mean ([6]; Cycle 1): 6.79 µg/L/mg
- dose-normalized first dose AUCINF ([6]; first dose): 56.7 µg·h/L/mg
- half-life ([6]; oral, mean first dose half-life, 48-hr sampling window, range 7.9 – 23.5 hr): 13.9 h
- Cmax [6, 13]: 4070 ± 1920 ng/mL
- Cmax [6, 14]: 4660 ± 1160 ng/mL
- half-life ([6]; po, 600 mg, T1/2, 600 mg oral, C1D1 (n=4), first dose): 16.4 ± 4.78 h
- half-life ([6]; po, 600 mg, T1/2, 600 mg oral, C2D1 (n=4), steady-state): 14.8 ± 5.94 h
- Tmax [6, 13]: 2 h
- Tmax [6, 14]: 5 ± 2.58 h
- Vd/F [6, 13]: 438 ± 146 L
- Vd/F [6, 14]: 229 ± 77.7 L
- Cmax [6, 15]: 5110 ± 1900 ng/mL
- Cmax [6, 16]: 5650 ng/mL
- half-life ([6]; po, 750 mg, T1/2, 750 mg oral, C1D1 (n=3), first dose): 10.5 ± 4.35 h
- half-life ([6]; po, 750 mg, T1/2, 750 mg oral, C2D2 (n=l), steady-state): 18.3 h
- Tmax [6, 15]: 2 ± 1.7 h
- Tmax [6, 16]: 2 h
- Vd/F [6, 15]: 260 ± 121 L
- Vd/F [6, 16]: 312 L
- time to reach 97% steady-state ([6]; once daily dosing): 69.5 h
- expected accumulation above first-dose ([6]; once daily dosing until steady-state): 43%
- increase of steady-state dose-normalized CMAX over Cycle 1 ([6]; p=0.44): 20%
- start of apparent monophasic elimination post dose ([6]; single oral dose 600mg or 750mg with food): 2 to 4 h
- dose-normalized CMAX, mean ([6]; steady-state): 8.16 µg/L/mg
- dose-normalized steady-state AUCτ ([6]; steady-state): 91.3 µg·h/L/mg
- patients experiencing fatigue (patients with CRPC [7]): 71%
- patients with blurry vision (patients with CRPC [7]): 33%
- patients with dizziness (patients with CRPC [7]): 52%

SMILES: CC(=O)O[C@H]1CC[C@@]2(C)C(=CC[C@@H]3[C@@H]2CC[C@]2(C)C(c4cccnc4)=CC[C@@H]32)C1 [AA, abiraterone acetate]
- PSA response rate (patients with mCRPC; ref 39): 3%
- PSA response rate (patients with mCRPC; ref 40): 8%
